Twelve molecules from ChEMBL document CHEMBL1137299, “Elucidation of the bioactive conformation of the N-substituted trans-3,4-dimethyl-4-(3-hydroxyphenyl)piperidine class of mu-opioid receptor antagonists” (J Med Chem, 2006) can be followed below.

The target of assay [1] is T1, Delta-type opioid receptor (Homo sapiens, UniProt P41143). The assay can be described thus: Inhibition of [3H]diprenorphine binding to human cloned delta opioid receptor expressed in CHO cells at 10 uM. It is filed as cell-based. An outline of the steps:
(§1)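 Membranes from CHO cells stably expressing human δ, κ or μ receptor (10-80 µg protein) incubated with [3H]diprenorphine (0.5-1.0 nM) and competitor at 10 µM. Buffer: 50 mM Tris-HCl pH 7.8, 1 mM EGTA, 5 mM MgCl2, protease inhibitors. 60 min at room temperature, then GF/B filtration and scintillation counting. Nonspecific binding was defined with 10 µM naloxone. Read-out was % inhibition of specific binding.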

For assay [2], the target named is T2, Kappa-type opioid receptor (Homo sapiens, UniProt P41145). Nature of the assay: Displacement of [3H]diprenorphine from human cloned kappa opioid receptor expressed in CHO cells. It is filed as cell-based.
T2 sequence (P41145 whole entry): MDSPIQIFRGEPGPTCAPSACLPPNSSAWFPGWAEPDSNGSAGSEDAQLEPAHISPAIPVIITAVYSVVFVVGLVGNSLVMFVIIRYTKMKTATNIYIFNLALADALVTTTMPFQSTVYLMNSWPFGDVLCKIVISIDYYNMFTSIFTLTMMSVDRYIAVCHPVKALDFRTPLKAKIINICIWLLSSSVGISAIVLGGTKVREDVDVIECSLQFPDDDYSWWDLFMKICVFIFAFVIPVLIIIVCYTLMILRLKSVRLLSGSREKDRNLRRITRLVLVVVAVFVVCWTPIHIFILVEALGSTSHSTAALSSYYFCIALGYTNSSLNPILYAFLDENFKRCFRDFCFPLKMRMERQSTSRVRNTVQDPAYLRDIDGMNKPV
Assay [3] concerns the target T3, Mu-type opioid receptor (Homo sapiens, UniProt P35372). Nature of the assay: Displacement of [3H]diprenorphine from human cloned mu opioid receptor expressed in CHO cells. Format: cell-based. On the technique in general: Displacement assays read how much labelled ligand stays bound in the presence of the test substance.
In assay [4] the target is T3, Mu-type opioid receptor. The assay can be described thus: Inhibition of [3H]diprenorphine binding to human cloned mu opioid receptor expressed in CHO cells at 10 uM. It is filed as cell-based. The method in brief: as §1
Assay [5] deals with T3, Mu-type opioid receptor. Nature of the assay: Antagonist activity against human cloned mu opioid receptor expressed in CHO cells assessed as inhibition of loperamide-stimulated [35S]GTP-gamma-S binding. Format: functional, cell-based. In general terms: GTPγS resists hydrolysis and so accumulates on activated G proteins.
Assay [6] deals with T1, Delta-type opioid receptor. Nature of the assay: Displacement of [3H]diprenorphine from human cloned delta opioid receptor expressed in CHO cells. Format: cell-based.
Assay [7] concerns the target T2, Kappa-type opioid receptor. The assay can be described thus: Inhibition of [3H]diprenorphine binding to human cloned kappa opioid receptor expressed in CHO cells at 10 uM. Format: cell-based. An outline of the steps:
as §1

Assay [8] has as its target T2, Kappa-type opioid receptor. Nature of the assay: Partial agonist activity at human cloned kappa opioid receptor expressed in CHO cells assessed as stimulation of [35S]GTP-gamma-S binding. Format: functional, cell-based. An outline of the steps:
(§2)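 CHO membranes expressing the relevant human receptor (50-100 µg protein) were exposed to a concentration series of agonist. Incubated 1 h at room temperature, centrifuged, and bound label counted. Potency and efficacy were assessed from stimulation.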

The target of assay [9] is T1, Delta-type opioid receptor. The assay can be described thus: Agonist activity at human cloned delta opioid receptor expressed in CHO cells assessed as stimulation of [35S]GTP-gamma-S binding. It is filed as functional, cell-based. An outline of the steps:
as §2

In assay [10] the target is T3, Mu-type opioid receptor. Nature of the assay: Agonist activity at human cloned mu opioid receptor expressed in CHO cells assessed as stimulation of [35S]GTP-gamma-S binding. It is filed as functional, cell-based. An outline of the steps: as §2
The target in assay [11] is T1, Delta-type opioid receptor. The assay can be described thus: Antagonist activity against human cloned delta opioid receptor expressed in CHO cells assessed as inhibition of […]-stimulated [35S]GTP-gamma-S binding. Format: functional, cell-based. An outline of the steps:
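In receptor-expressing CHO membranes (50-100 µg protein), antagonist was added to mixtures containing […] agonist. Incubated 1 h at room temperature, then centrifuged; bound radioactivity was counted by scintillation.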

The target in assay [12] is T2, Kappa-type opioid receptor. Nature of the assay: Antagonist activity against human cloned kappa opioid receptor expressed in CHO cells assessed as inhibition of […]-stimulated [35S]GTPgammaS binding. Format: functional, cell-based.

T1 sequence (P41143 whole entry): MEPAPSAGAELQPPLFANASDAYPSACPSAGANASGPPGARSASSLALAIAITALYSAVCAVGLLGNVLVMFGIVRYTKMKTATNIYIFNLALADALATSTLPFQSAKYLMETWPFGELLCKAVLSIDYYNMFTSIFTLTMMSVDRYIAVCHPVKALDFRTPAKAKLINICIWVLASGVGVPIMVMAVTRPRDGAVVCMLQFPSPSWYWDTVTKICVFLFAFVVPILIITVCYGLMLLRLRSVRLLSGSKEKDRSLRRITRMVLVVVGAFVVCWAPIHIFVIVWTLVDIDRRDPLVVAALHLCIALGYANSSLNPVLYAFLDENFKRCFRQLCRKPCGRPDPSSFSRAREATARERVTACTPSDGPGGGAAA
T3 sequence (P35372 whole entry): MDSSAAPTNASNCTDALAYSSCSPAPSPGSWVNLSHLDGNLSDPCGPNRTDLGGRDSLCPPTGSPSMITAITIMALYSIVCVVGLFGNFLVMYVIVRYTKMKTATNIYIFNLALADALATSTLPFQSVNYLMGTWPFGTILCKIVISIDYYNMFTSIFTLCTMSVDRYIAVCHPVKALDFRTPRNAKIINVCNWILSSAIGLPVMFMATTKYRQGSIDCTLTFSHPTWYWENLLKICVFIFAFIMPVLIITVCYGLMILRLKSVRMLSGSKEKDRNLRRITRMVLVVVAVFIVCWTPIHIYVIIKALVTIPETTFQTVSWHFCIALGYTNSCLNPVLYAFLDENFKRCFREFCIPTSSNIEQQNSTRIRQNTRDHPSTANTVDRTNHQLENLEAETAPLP

As a reminder, the inhibition is the drop in the measured response relative to a control, in per cent. Read a high inhibition as a response far below the control. The Ki is the dissociation constant of the complex between target and ligand, obtained from inhibition or displacement. Read a high Ki as weaker binding. The molecule `C[C@H]1CN2C[C@@H](c3ccccc3)CC[C@@H]2C[C@@]1(C)c1cccc(O)c1` gave an inhibition in assay [1] of 49%. In addition, the inhibitory constant (Ki) amounted to 1400 nM in [2] and 430 nM on Mu-type opioid receptor [3].
On to `C[C@H]1[C@H]2CCCCN2CC[C@@]1(C)c1cccc(O)c1`, for which the inhibition in assay [1] amounted to 47%; on Mu-type opioid receptor [4], 43%. The affinity in assay [2] corresponds to a Ki of 520 nM.
The IC50 is the point on the concentration scale where inhibition reaches its midpoint. Consider `C[C@H]1[C@@H]2CCCCN2CC[C@@]1(C)c1cccc(O)c1`, for which the IC50 on Mu-type opioid receptor [5] came to 1000 nM. In addition, the values for the Ki (in [2]; at Mu-type opioid receptor [3]; in [6]) were 69 nM, 120 nM and 220 nM, respectively.
For `C[C@H]1[C@@H]2CC[C@H](c3ccccc3)CN2CC[C@@]1(C)c1cccc(O)c1`, the IC50 at Mu-type opioid receptor [5] was found to be 150 nM. The Ki turned out to be 100 nM in assay [2], 73 nM on Mu-type opioid receptor [3] and 190 nM in [6].
For `C[C@H]1CN2CCCC[C@H]2C[C@@]1(C)c1cccc(O)c1`, the figures for the inhibition in [7] and in [1] were 44% and 37%, respectively. This molecule came in with a Ki on Mu-type opioid receptor [3] of 940 nM.
Broadly, the EC50 is the concentration needed to bring the measured effect to its halfway point. `C[C@H]1[C@@H]2CC[C@@H](c3ccccc3)CN2CC[C@@]1(C)c1cccc(O)c1`: the 50% effective concentration (EC50) was found to be 200 nM in [8], 55 nM in assay [9] and 53 nM on Mu-type opioid receptor [10]. For the same molecule, the inhibitory constant (Ki) in assay [2] was determined as 65 nM; at Mu-type opioid receptor [3] it was 0.9 nM; in assay [6] it was 2.1 nM.
Take `C[C@H]1CN2C[C@H](c3ccccc3)CC[C@H]2C[C@@]1(C)c1cccc(O)c1`: the figures for the half-inhibitory concentration (IC50) (on Mu-type opioid receptor [5]; in assay [11]; in assay [12]) were 0.54 nM, 16 nM and 1.2 nM, respectively. The Ki at Mu-type opioid receptor [3] is 0.62 nM; in assay [6], 31 nM.
As for `C[C@H]1[C@H]2CC[C@H](c3ccccc3)CN2CC[C@@]1(C)c1cccc(O)c1`, on Mu-type opioid receptor [5], the IC50 worked out at 190 nM. The figures for the Ki (in [2]; at Mu-type opioid receptor [3]; in assay [6]) were 35 nM, 26 nM and 25 nM, respectively.
In the case of `C[C@H]1CN2C[C@H](c3ccccc3)CC[C@@H]2C[C@@]1(C)c1cccc(O)c1`, on Mu-type opioid receptor [5], the IC50 is 210 nM. Further, the Ki in assay [2] came out at 430 nM; at Mu-type opioid receptor [3], 110 nM; in assay [6], 900 nM.
As for `C[C@H]1CN2CCCC[C@@H]2C[C@@]1(C)c1cccc(O)c1`, the inhibition in assay [1] came to 40%. For the same molecule, the inhibition constant (Ki) in assay [2] came out at 520 nM; at Mu-type opioid receptor [3] it was 710 nM.
Take `C[C@H]1[C@H]2CC[C@@H](c3ccccc3)CN2CC[C@@]1(C)c1cccc(O)c1`: the concentration for half-maximal inhibition (IC50) at Mu-type opioid receptor [5] was found to be 120 nM. Also, the values for the Ki (in assay [2]; at Mu-type opioid receptor [3]; in assay [6]) were 16 nM, 37 nM and 280 nM, respectively.
`C[C@H]1CN2C[C@@H](c3ccccc3)CC[C@H]2C[C@@]1(C)c1cccc(O)c1` gave an inhibition in assay [1] of 51%. Also, the IC50 at Mu-type opioid receptor [5] amounted to 110 nM. Also, the Ki was determined as 440 nM in [2] and 110 nM on Mu-type opioid receptor [3].
